Assay results reported in ChEMBL document CHEMBL1128385, “Three-dimensional quantitative structure-activity relationships of somatostatin analogues. 1. Comparative molecular field analysis of growth hormone release-inhibiting potencies” (J Med Chem, 1995).

Organism: Rattus norvegicus
Experiment: In vitro GH release inhibiting potency on anterior pitutaries from adult male rats, relative to somatostatin
Format: functional
Outline: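 Rat anterior pituitary cells (adult males, 200-250 g), trypsin/DNase dispersed, plated 2 × 10^5 cells/well, cultured 96 h at 37 °C in serum-supplemented DMEM. After washing, cells were pulsed 3 h at 37 °C with 1 nM GRF(1-29)NH2 ± graded analogue doses in medium 199/1% BSA, quadruplicate wells. Medium GH was measured by double-antibody RIA. Potency relative to somatostatin (=1.0) came from four-point assay (mean of ≥3 experiments) or IC50 comparison.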

SMILES | GHI
CC(C)C1NC(=O)[C@H](CCCCN)NC(=O)C(Cc2c[nH]c3ccccc23)NC(=O)[C@H](Cc2ccc(O)cc2)NC(=O)C(C)N(C)C(=O)[C@H](Cc2ccccc2)NC1=O (single isomer, unassigned) | 0.02
CC(C)C1NC(=O)[C@H](CCCCN)NC(=O)[C@@H](Cc2c[nH]c3ccccc23)NC(=O)C(Cc2ccc(O)cc2)NC(=O)CCSSCC(C(=O)N[C@@H](Cc2ccccc2)C(N)=O)NC1=O (single isomer, unassigned) | 23
CC(C)[C@@H]1NC(=O)C(CCCCN)NC(=O)[C@@H](Cc2c[nH]c3ccccc23)NC(=O)C(Cc2ccccc2)NC(=O)[C@@H]2CCCN2C(=O)C(Cc2ccccc2)NC1=O (single isomer, unassigned) | 0.29
CC1C(=O)N[C@@H](Cc2ccccc2)C(=O)NC(Cc2c[nH]c3ccccc23)C(=O)N[C@@H](CCCCN)C(=O)NC([C@@H](C)O)C(=O)N[C@@H](Cc2ccccc2)C(=O)N1C (single isomer, unassigned) | 0.29
CC1NC(=O)[C@@H]2CCCN2C(=O)C(Cc2ccccc2)NC(=O)[C@H]([C@@H](C)O)NC(=O)C(CCCCN)NC(=O)[C@@H](Cc2c[nH]c3ccccc23)NC1=O (single isomer, unassigned) | 5
CC[C@@H]1NC(=O)C(CCCCN)NC(=O)[C@@H](Cc2c[nH]c3ccccc23)NC(=O)C(Cc2ccccc2)NC(=O)[C@@H]2CCCN2C(=O)C(Cc2ccccc2)NC1=O (single isomer, unassigned) | 1.25
CC[C@@H]1NC(=O)[C@H](CCCCN)NC(=O)C(Cc2c[nH]c3ccccc23)NC(=O)[C@H](Cc2ccc(O)cc2)NC(=O)[C@@H]2Cc3ccccc3CN2C(=O)[C@H](Cc2ccccc2)NC1=O (single isomer, unassigned) | 0.26
C[C@@H](O)[C@@H]1NC(=O)C(CCCCN)NC(=O)[C@@H](Cc2c[nH]c3ccccc23)NC(=O)C(Cc2ccc(O)cc2)NC(=O)[C@@H]2CCCN2C(=O)C(Cc2ccccc2)NC1=O (single isomer, unassigned) | 0.07
C[C@@H](O)[C@@H]1NC(=O)C(CCCCN)NC(=O)[C@@H](Cc2c[nH]c3ccccc23)NC(=O)C(Cc2ccccc2)NC(=O)[C@@H]2CCCN2C(=O)C(Cc2ccccc2)NC1=O (single isomer, unassigned) | 0.59
C[C@@H](O)[C@@H]1NC(=O)C(CCCCN)NC(=O)[C@@H](Cc2c[nH]c3ccccc23)NC(=O)C(Cc2ccccc2)NC(=O)[C@@H]2CCCN2C(=O)[C@@H]2CCCN2C1=O (single isomer, unassigned) | 125
C[C@@H](O)[C@@H]1NC(=O)C(CCCCN)NC(=O)[C@@H](Cc2c[nH]c3ccccc23)NC(=O)C(Cc2ccccc2)NC(=O)[C@H](Cc2ccccc2)NC(=O)C(Cc2ccccc2)NC1=O (single isomer, unassigned) | 3.71
C[C@@H]1NC(=O)[C@H]([C@@H](C)O)NC(=O)C(CCCCN)NC(=O)[C@@H](Cc2c[nH]c3ccccc23)NC(=O)C(Cc2ccccc2)NC(=O)[C@H]2CCCN2C1=O (single isomer, unassigned) | 166
C[C@H]1C(=O)NC(Cc2ccccc2)C(=O)NCCCCCCC(=O)N[C@@H](Cc2ccccc2)C(=O)NC(Cc2ccccc2)C(=O)N[C@H](Cc2c[nH]c3ccccc23)C(=O)NC(CCCCN)C(=O)N1C (single isomer, unassigned) | 50
NCCCCC1NC(=O)[C@@H](Cc2c[nH]c3ccccc23)NC(=O)C(Cc2ccccc2)NC(=O)[C@@H]2CCCN2C(=O)C(Cc2ccccc2)NC(=O)[C@H](CO)NC1=O (single isomer, unassigned) | 0.71
NCCCCC1NC(=O)[C@@H](Cc2c[nH]c3ccccc23)NC(=O)C(Cc2ccccc2)NC(=O)[C@H](Cc2ccccc2)NC(=O)CCCCCCNC(=O)C(Cc2ccccc2)NC(=O)C2(CCCC2)NC1=O (single isomer, unassigned) | 6.7
CC1NC(=O)[C@H]([C@@H](C)O)NC(=O)C(CCCCN)NC(=O)[C@@H](Cc2c[nH]c3ccccc23)NC(=O)C(Cc2ccccc2)NC(=O)[C@@H]2CCCN2C1=O (single isomer, unassigned; 58) | 16.7
CC1NC(=O)[C@H]([C@@H](C)O)NC(=O)C(CCCCN)NC(=O)[C@@H](Cc2c[nH]c3ccccc23)NC(=O)C(Cc2ccccc2)NC(=O)[C@@H]2CCCN2C1=O (single isomer, unassigned; 61) | 500
CC(C)C[C@@H]1NC(=O)[C@H](Cc2ccccc2)NC(=O)CCCCCCNC(=O)[C@H](Cc2ccccc2)NC(=O)[C@H]([C@@H](C)O)NC(=O)[C@H](CCCCN)NC(=O)[C@@H](Cc2c[nH]c3ccccc23)NC1=O (stereo in doubt) | 1.05

SMILES | GHI
COc1ccc2[nH]cc(C[C@@H]3NC(=O)[C@H](Cc4ccccc4)NC(=O)[C@H](Cc4ccccc4)NC(=O)CCCCCCNC(=O)[C@H](Cc4ccccc4)NC(=O)[C@H]([C@@H](C)O)NC(=O)[C@H](CCCCN)NC3=O)c2c1 (stereo in doubt) | 50
C[C@@H](O)[C@@H]1NC(=O)[C@H](CCCCN)NC(=O)[C@@H](Cc2c[nH]c3ccccc23)NC(=O)[C@H](Cc2c[nH]c3ccccc23)NC(=O)[C@H](Cc2ccccc2)NC(=O)CCCCCCNC(=O)[C@H](Cc2ccccc2)NC1=O (stereo in doubt) | 16.7
C[C@@H](O)[C@@H]1NC(=O)[C@H](CCCCN)NC(=O)[C@@H](Cc2c[nH]c3ccccc23)NC(=O)[C@H](Cc2ccc(Cl)cc2)NC(=O)[C@H](Cc2ccccc2)NC(=O)CCCCCCNC(=O)[C@H](Cc2ccccc2)NC1=O (stereo in doubt) | 1.4
C[C@@H](O)[C@@H]1NC(=O)[C@H](CCCCN)NC(=O)[C@@H](Cc2c[nH]c3ccccc23)NC(=O)[C@H](Cc2ccc(F)cc2)NC(=O)[C@H](Cc2ccccc2)NC(=O)CCCCCCNC(=O)[C@H](Cc2ccccc2)NC1=O (stereo in doubt) | 20
C[C@@H](O)[C@@H]1NC(=O)[C@H](CCCCN)NC(=O)[C@@H](Cc2c[nH]c3ccccc23)NC(=O)[C@H](Cc2ccc(N)cc2)NC(=O)[C@H](Cc2ccccc2)NC(=O)CCCCCCNC(=O)[C@H](Cc2ccccc2)NC1=O (stereo in doubt) | 35
C[C@@H](O)[C@@H]1NC(=O)[C@H](CCCCN)NC(=O)[C@@H](Cc2c[nH]c3ccccc23)NC(=O)[C@H](Cc2ccc(O)cc2)NC(=O)[C@H](Cc2ccccc2)NC(=O)CCCCCCNC(=O)[C@H](Cc2ccccc2)NC1=O (stereo in doubt) | 1.04
C[C@@H](O)[C@@H]1NC(=O)[C@H](CCCCN)NC(=O)[C@@H](Cc2c[nH]c3ccccc23)NC(=O)[C@H](Cc2ccc([N+](=O)[O-])cc2)NC(=O)[C@H](Cc2ccccc2)NC(=O)CCCCCCNC(=O)[C@H](Cc2ccccc2)NC1=O (stereo in doubt) | 3.5
C[C@@H](O)[C@@H]1NC(=O)[C@H](CCCCN)NC(=O)[C@@H](Cc2c[nH]c3ccccc23)NC(=O)[C@H](Cc2ccccc2)NC(=O)[C@@H]2CSSC[C@H](NC1=O)C(=O)NCCCCCCC(=O)N2 (stereo in doubt) | 0.81
C[C@@H](O)[C@@H]1NC(=O)[C@H](CCCCN)NC(=O)[C@@H](Cc2c[nH]c3ccccc23)NC(=O)[C@H](Cc2ccccc2)NC(=O)[C@H](Cc2ccccc2)NC(=O)CCCCCCNC(=O)[C@H](Cc2ccccc2)NC1=O (stereo in doubt) | 1.08
C[C@@H](O)[C@@H]1NC(=O)[C@H](CCCCN)NC(=O)[C@@H](Cc2c[nH]c3ccccc23)NC(=O)[C@H](Cc2cscn2)NC(=O)[C@H](Cc2ccccc2)NC(=O)CCCCCCNC(=O)[C@H](Cc2ccccc2)NC1=O (stereo in doubt) | 5
C[C@@H](O)[C@@H]1NC(=O)[C@H](CCCCN)NC(=O)[C@H](Cc2c[nH]c3cc(F)ccc23)NC(=O)[C@H](Cc2ccccc2)NC(=O)[C@H](Cc2ccccc2)NC(=O)CCCCCCNC(=O)[C@H](Cc2ccccc2)NC1=O (stereo in doubt) | 2.4
C[C@@H](O)[C@@H]1NC(=O)[C@H](CCCCN)NC(=O)[C@H](Cc2c[nH]c3ccc(Br)cc23)NC(=O)[C@H](Cc2ccccc2)NC(=O)[C@H](Cc2ccccc2)NC(=O)CCCCCCNC(=O)[C@H](Cc2ccccc2)NC1=O (stereo in doubt) | 50
C[C@@H](O)[C@@H]1NC(=O)[C@H](CCCCN)NC(=O)[C@H](Cc2c[nH]c3ccc(F)cc23)NC(=O)[C@H](Cc2ccccc2)NC(=O)[C@H](Cc2ccccc2)NC(=O)CCCCCCNC(=O)[C@H](Cc2ccccc2)NC1=O (stereo in doubt) | 6.7
C[C@@H](O)[C@@H]1NC(=O)[C@H](CCCN)NC(=O)[C@@H](Cc2c[nH]c3ccccc23)NC(=O)[C@H](Cc2ccccc2)NC(=O)[C@H](Cc2ccccc2)NC(=O)CCCCCCNC(=O)[C@H](Cc2ccccc2)NC1=O (stereo in doubt) | 20
C[C@@H](O)[C@@H]1NC(=O)[C@H](CCCN=C(N)N)NC(=O)[C@@H](Cc2c[nH]c3ccccc23)NC(=O)[C@H](Cc2ccccc2)NC(=O)[C@H](Cc2ccccc2)NC(=O)CCCCCCNC(=O)[C@H](Cc2ccccc2)NC1=O (stereo in doubt) | 14
C[C@@H](O)[C@@H]1NC(=O)[C@H](Cc2ccc(N)cc2)NC(=O)[C@H](Cc2cn(C)c3ccccc23)NC(=O)[C@H](Cc2ccccc2)NC(=O)[C@H](Cc2ccccc2)NC(=O)CCCCCCNC(=O)[C@H](Cc2ccccc2)NC1=O (stereo in doubt) | 1.8
C[C@@H]1NC(=O)[C@H](Cc2ccccc2)NC(=O)CCCCCCNC(=O)[C@H](Cc2ccccc2)NC(=O)[C@H]([C@@H](C)O)NC(=O)[C@H](CCCCN)NC(=O)[C@@H](Cc2c[nH]c3ccccc23)NC1=O (stereo in doubt) | 6.25
Cc1ccc2[nH]cc(C[C@@H]3NC(=O)[C@H](Cc4ccccc4)NC(=O)[C@H](Cc4ccccc4)NC(=O)CCCCCCNC(=O)[C@H](Cc4ccccc4)NC(=O)[C@H]([C@@H](C)O)NC(=O)[C@H](CCCCN)NC3=O)c2c1 (stereo in doubt) | 14
